Measured values as given in ChEMBL document CHEMBL3102784, “Salicylanilide diethyl phosphates: synthesis, antimicrobial activity and cytotoxicity” (Bioorg Med Chem, 2014).
In brackets after ≈: the same amount, converted by molar mass. Activity calls are given as the source filed them. The calls are words filed in the database; no cut-off is given here.

Key:
Aspergillus fumigatus [1] = assay: Antifungal activity against Aspergillus fumigatus 231 after 48 hrs by broth microdilution method; assay type: functional; conditions: Aspergillus fumigatus, 231, 48 h
Outline: (§1)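 Broth microdilution in RPMI 1640 with glutamine, fluconazole as reference. For yeasts, MIC is ≥80% growth reduction (IC80) versus control. For filamentous fungi, the value is expressed as IC50. Readings at 24 and 48 h.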

Pichia kudriavzevii [2] = assay: Antifungal activity against Candida krusei E28 after 48 hrs by broth microdilution method; assay type: functional; conditions: E28, 48 h; outline: as §1
Lichtheimia corymbifera [3] = assay: Antifungal activity against Absidia corymbifera 272 after 48 hrs by broth microdilution method; assay type: functional; conditions: Lichtheimia corymbifera, 272, 48 h; outline: as §1
Candida albicans [4] = assay: Antifungal activity against Candida albicans ATCC 44859 after 24 hrs by broth microdilution method; assay type: functional; conditions: ATCC 44859, 24 h; outline: as §1
Trichosporon asahii [5] = assay: Antifungal activity against Trichosporon asahii 1188 after 48 hrs by broth microdilution method; assay type: functional; conditions: Trichosporon asahii, 1188, 48 h; outline: as §1
Mycobacterium kansasii [6] = assay: Antimycobacterial activity against Mycobacterium kansasii 6509/96 after 21 days; assay type: functional; conditions: 6509/96, 504 h
Outline: (§2)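 Micromethod MIC in Šula's semisynthetic medium at 37 °C. Compounds added in DMSO at 1000 down to 0.032 µmol/L. Isoniazid standard in sterile water at 0.5–250 µmol/L. Inocula: H37Rv 10^3, M. avium 10^5, M. kansasii 10^4. Read at 14 and 21 d, plus 7 d for M. kansasii.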

Nakaseomyces glabratus = assay: Antifungal activity against Candida glabrata 20/I at 500 micromol/L after 24 to 48 hrs by broth microdilution method; assay type: functional, organism-based; outline: as §1
Mycobacterium avium [7] = assay: Antimycobacterial activity against isoniazid, rifampicin, ethambutol and ofloxacin-resistant Mycobacterium avium My 330/88 after 14 days; assay type: functional; conditions: My 330/88, 336 h; outline: as §2
Trichosporon asahii [8] = assay: Antifungal activity against Trichosporon asahii 1188 after 24 hrs by broth microdilution method; assay type: functional; conditions: Trichosporon asahii, 1188, 24 h; outline: as §1
Mycobacterium kansasii [9] = assay: Antimycobacterial activity against Mycobacterium kansasii My 235/80 after 14 days; assay type: functional; conditions: My 235/80, 336 h; outline: as §2
Escherichia coli = assay: Antibacterial activity against Escherichia coli CCM 4517 at 500 micromol/L after 24 to 48 hrs by broth microdilution method; assay type: functional, organism-based
Outline: (§3)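 Broth microdilution in Mueller–Hinton broth, compounds dissolved in DMSO, tested over a dilution series from 500 downward. MIC taken as ≥95% growth reduction (IC95) versus drug-free control. Benzylpenicillin comparator. Readings at 24 and 48 h.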

Mycobacterium avium [10] = assay: Antimycobacterial activity against isoniazid, rifampicin, ethambutol and ofloxacin-resistant Mycobacterium avium My 330/88 after 21 days; assay type: functional; conditions: My 330/88, 504 h; outline: as §2
Staphylococcus aureus [11] = assay: Antibacterial activity against Staphylococcus aureus CCM 4516/08 after 24 hrs by broth microdilution method; assay type: functional; conditions: CCM 4516/08, 24 h; outline: as §3
Pseudomonas aeruginosa = assay: Antibacterial activity against Pseudomonas aeruginosa CCM 1961 at 500 micromol/L after 24 to 48 hrs by broth microdilution method; assay type: functional, organism-based; outline: as §3
Staphylococcus aureus [12] = assay: Antibacterial activity against methicillin-resistant Staphylococcus aureus H 5996/08 after 48 hrs by broth microdilution method; assay type: functional; conditions: H 5996/08, 48 h; outline: as §3
Enterococcus sp. = assay: Antibacterial activity against Enterococcus sp. J 14365/08 at 500 micromol/L after 24 to 48 hrs by broth microdilution method; assay type: functional, organism-based; outline: as §3
[13] = test system: Staphylococcus epidermidis; assay: Antibacterial activity against Staphylococcus epidermidis H 6966/08 after 24 hrs by broth microdilution method; assay type: functional; conditions: H 6966/08, 24 h; outline: as §3
Mycobacterium kansasii [14] = assay: Antimycobacterial activity against Mycobacterium kansasii 6509/96 after 14 days; assay type: functional; conditions: 6509/96, 336 h; outline: as §2
Staphylococcus aureus [15] = assay: Antibacterial activity against methicillin-resistant Staphylococcus aureus H 5996/08 after 24 hrs by broth microdilution method; assay type: functional; conditions: H 5996/08, 24 h; outline: as §3
[16] = test system: Trichophyton mentagrophytes; assay: Antifungal activity against Trichophyton mentagrophytes 445 after 120 hrs by broth microdilution method; assay type: functional; conditions: Trichophyton mentagrophytes, 445, 120 h
Outline: (§4)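 Filamentous dermatophyte tested by broth microdilution in RPMI 1640 with glutamine, fluconazole as reference. Value expressed as IC50 relative to growth control. Read at 72 and 120 h.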

[17] = test system: Mycobacterium tuberculosis; assay: Antimycobacterial activity against Mycobacterium tuberculosis H37Rv My 331/88 after 14 days; assay type: functional; conditions: H37Rv My 331/88, 336 h; outline: as §2
Klebsiella pneumoniae [18] = assay: Antibacterial activity against Klebsiella pneumoniae D 11750/08 at 500 micromol/L after 24 to 48 hrs by broth microdilution method; assay type: functional, organism-based; outline: as §3
Mycobacterium kansasii [19] = assay: Antimycobacterial activity against Mycobacterium kansasii 6509/96 after 7 days; assay type: functional; conditions: 6509/96, 168 h; outline: as §2
Lichtheimia corymbifera [20] = assay: Antifungal activity against Absidia corymbifera 272 after 24 hrs by broth microdilution method; assay type: functional; conditions: Lichtheimia corymbifera, 272, 24 h; outline: as §1
Candida tropicalis = assay: Antifungal activity against Candida tropicalis 156 at 500 micromol/L after 24 to 48 hrs by broth microdilution method; assay type: functional, organism-based; outline: as §1
Aspergillus fumigatus [21] = assay: Antifungal activity against Aspergillus fumigatus 231 after 24 hrs by broth microdilution method; assay type: functional; conditions: Aspergillus fumigatus, 231, 24 h; outline: as §1
Klebsiella pneumoniae [22] = assay: Antibacterial activity against ESBL-positive Klebsiella pneumoniae J 14368/08 at 500 micromol/L after 24 to 48 hrs by broth microdilution method; assay type: functional, organism-based; outline: as §3
Candida albicans [23] = assay: Antifungal activity against Candida albicans ATCC 44859 after 48 hrs by broth microdilution method; assay type: functional; conditions: ATCC 44859, 48 h; outline: as §1
Pichia kudriavzevii [24] = assay: Antifungal activity against Candida krusei E28 after 24 hrs by broth microdilution method; assay type: functional; conditions: E28, 24 h; outline: as §1
[25] = test system: Trichophyton mentagrophytes; assay: Antifungal activity against Trichophyton mentagrophytes 445 after 72 hrs by broth microdilution method; assay type: functional; conditions: Trichophyton mentagrophytes, 445, 72 h; outline: as §4
HepG2 = assay: Cytotoxicity against human HepG2 cells after 24 hrs by CellTiter assay; assay type: cell-based; conditions: HepG2, 24 h
Outline: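 HepG2 cells (passage 27–33) in MEM with 10% FBS, L-glutamine and NEAA, seeded at 1×10^4 per well. Treated next day with compounds at 0.1–100 µM (or 0.1–25 µmol/L), triplicates, <1% DMSO, for 24 h at 37 °C, 5% CO2. MTS reagent added for 2 h, absorbance read at 490 nm. IC50 taken against untreated (100%) and 10% DMSO (0%) controls.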

[26] = test system: Staphylococcus epidermidis; assay: Antibacterial activity against Staphylococcus epidermidis H 6966/08 after 48 hrs by broth microdilution method; assay type: functional; conditions: H 6966/08, 48 h; outline: as §3
[27] = test system: Mycobacterium tuberculosis; assay: Antimycobacterial activity against Mycobacterium tuberculosis H37Rv My 331/88 after 21 days; assay type: functional; conditions: H37Rv My 331/88, 504 h; outline: as §2
Mycobacterium kansasii [28] = assay: Antimycobacterial activity against Mycobacterium kansasii My 235/80 after 7 days; assay type: functional; conditions: My 235/80, 168 h; outline: as §2
Staphylococcus aureus [29] = assay: Antibacterial activity against Staphylococcus aureus CCM 4516/08 after 48 hrs by broth microdilution method; assay type: functional; conditions: CCM 4516/08, 48 h; outline: as §3
Mycobacterium kansasii [30] = assay: Antimycobacterial activity against Mycobacterium kansasii My 235/80 after 21 days; assay type: functional; conditions: My 235/80, 504 h; outline: as §2

| SMILES | MIC50 (Aspergillus fumigatus [1]) [µM] | MIC80 (Pichia kudriavzevii [2]) [µM] | MIC50 (Lichtheimia corymbifera [3]) [µM] | MIC80 (Candida albicans [4]) [µM] | MIC80 (Trichosporon asahii [5]) [µM] | MIC (Mycobacterium kansasii [6]) [µM] | Activity (Nakaseomyces glabratus) | MIC (Mycobacterium avium [7]) [µM] | MIC80 (Trichosporon asahii [8]) [µM] | MIC (Mycobacterium kansasii [9]) [µM] | Activity (Escherichia coli) | MIC (Mycobacterium avium [10]) [µM] | MIC95 (Staphylococcus aureus [11]) [µM] | Activity (Pseudomonas aeruginosa) | MIC95 (Staphylococcus aureus [12]) [µM] | Activity (Enterococcus sp.) | MIC95 [13] [µM] | MIC (Mycobacterium kansasii [14]) [µM] | MIC95 (Staphylococcus aureus [15]) [µM] | MIC50 [16] [µM] | further results |
| --- | --- | --- | --- | --- | --- | --- | --- | --- | --- | --- | --- | --- | --- | --- | --- | --- | --- | --- | --- | --- | --- |
| CCOP(=O)(OCC)Oc1ccc(Br)cc1C(=O)Nc1cccc(C(F)(F)F)c1 | > 500 | > 500 | > 500 | > 500 | > 500 | 8 (≈ 3.97 µg/mL) | inactive | 16 (≈ 7.94 µg/mL) | > 500 | 4 (≈ 1.98 µg/mL) | inactive | 16 (≈ 7.94 µg/mL) | 7.81 (≈ 3.88 µg/mL) | inactive | 15.6 (≈ 7.75 µg/mL) | inactive | 7.81 (≈ 3.88 µg/mL) | 8 (≈ 3.97 µg/mL) | 15.6 (≈ 7.75 µg/mL) | 62.5 (≈ 31 µg/mL) | MIC [17]: 2 µM (≈ 0.992 µg/mL); Activity (Klebsiella pneumoniae [18]): inactive; MIC (Mycobacterium kansasii [19]): 4 µM (≈ 1.98 µg/mL); MIC50 (Lichtheimia corymbifera [20]): > 500 µM; Activity (Candida tropicalis): inactive; MIC50 (Aspergillus fumigatus [21]): > 500 µM; Activity (Klebsiella pneumoniae [22]): inactive; MIC80 (Candida albicans [23]): > 500 µM; MIC80 (Pichia kudriavzevii [24]): > 500 µM; MIC50 [25]: 62.5 µM (≈ 31 µg/mL); IC50 (HepG2): 1.84 µM; MIC95 [26]: 7.81 µM (≈ 3.88 µg/mL); MIC [27]: 2 µM (≈ 0.992 µg/mL); MIC (Mycobacterium kansasii [28]): 4 µM (≈ 1.98 µg/mL); MIC95 (Staphylococcus aureus [29]): 7.81 µM (≈ 3.88 µg/mL); MIC (Mycobacterium kansasii [30]): 8 µM (≈ 3.97 µg/mL) |
| CCOP(=O)(OCC)Oc1ccc(Br)cc1C(=O)Nc1cccc(Br)c1 | > 500 | > 500 | > 500 | > 500 | > 500 | 8 (≈ 4.06 µg/mL) | inactive | 16 (≈ 8.11 µg/mL) | > 500 | 8 (≈ 4.06 µg/mL) | inactive | 16 (≈ 8.11 µg/mL) | 31.2 (≈ 15.8 µg/mL) | inactive | 250 (≈ 127 µg/mL) | inactive | 31.2 (≈ 15.8 µg/mL) | 8 (≈ 4.06 µg/mL) | 31.2 (≈ 15.8 µg/mL) | > 500 | MIC [17]: 2 µM (≈ 1.01 µg/mL); Activity (Klebsiella pneumoniae [18]): inactive; MIC (Mycobacterium kansasii [19]): 4 µM (≈ 2.03 µg/mL); MIC50 (Lichtheimia corymbifera [20]): > 500 µM; Activity (Candida tropicalis): inactive; MIC50 (Aspergillus fumigatus [21]): > 500 µM; Activity (Klebsiella pneumoniae [22]): inactive; MIC80 (Candida albicans [23]): > 500 µM; MIC80 (Pichia kudriavzevii [24]): > 500 µM; MIC50 [25]: > 500 µM; IC50 (HepG2): 4.41 µM; MIC95 [26]: 250 µM (≈ 127 µg/mL); MIC [27]: 2 µM (≈ 1.01 µg/mL); MIC (Mycobacterium kansasii [28]): 4 µM (≈ 2.03 µg/mL); MIC95 (Staphylococcus aureus [29]): 250 µM (≈ 127 µg/mL); MIC (Mycobacterium kansasii [30]): 8 µM (≈ 4.06 µg/mL) |
